Measurements: ChEMBL document CHEMBL4270546, “A novel Anti-Cancer Stem Cells compound optimized from the natural symplostatin 4 scaffold inhibits Wnt/β-catenin signaling pathway” (Eur J Med Chem, 2018)
Calls of active or inactive are those of the source. The rule behind the calls is not given here.

What was measured:
[1] = species on record: Homo sapiens; test: Inhibition of Wnt/beta-catenin signaling pathway (unknown origin) expressed in human 293T cells assessed as inhibition of TCF/LEF activity up to 100 uM after 48 hrs by luciferase reporter gene assay; type: cell-based
In short: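 293T cells transfected with a TCF/LEF reporter plasmid were treated with compound at different concentrations for 48 h. Luciferase activity was measured and normalized to Renilla luciferase activity.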

[2] = system: B16-F10; test: Antiproliferative activity against mouse B16F10 cells after 48 hrs by MTT assay; type: functional, cell-based; conditions: B16-F10, 48 h
[3] = system: B16-F10; test: Inhibition of colony formation in mouse B16F10 cells at 0.125 to 0.25 uM after 7 days by crystal violet staining based assay; type: functional, cell-based
In short: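 Clonogenic long-term growth assay: A375 or B16F10 cells grown under continuous compound exposure for 7 days, then colonies quantified; mean ± sd, n = 3, two-way ANOVA.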

[4] = system: A-375; test: Induction of apoptosis in human A375 cells assessed as live cells at 1 uM after 48 hrs by Annexin V-FITC/propidium iodide staining based flow cytometry (reference value: 93.6%); type: functional
[5] = system: A-375; test: Induction of apoptosis in human A375 cells assessed as necrotic cells at 1 uM after 48 hrs by Annexin V-FITC/propidium iodide staining based flow cytometry (reference value: 2.39%); type: functional
[6] = system: A-375; test: Induction of apoptosis in human A375 cells assessed as late apoptotic cells at 2 uM after 48 hrs by Annexin V-FITC/propidium iodide staining based flow cytometry (reference value: 2.7%); type: functional
[7] = system: B16-F10; test: Induction of apoptosis in mouse B16F10 cells assessed as live cells at 1 uM after 48 hrs by Annexin V-FITC/propidium iodide staining based flow cytometry (reference value: 97.6%); type: functional
[8] = system: B16-F10; test: Induction of apoptosis in mouse B16F10 cells assessed as early apoptotic cells at 1 uM after 48 hrs by Annexin V-FITC/propidium iodide staining based flow cytometry (reference value: 0.022%); type: functional
[9] = system: B16-F10; test: Induction of apoptosis in mouse B16F10 cells assessed as late apoptotic cells at 1 uM after 48 hrs by Annexin V-FITC/propidium iodide staining based flow cytometry (reference value: 0.303%); type: functional
[10] = system: B16-F10; test: Induction of apoptosis in mouse B16F10 cells assessed as early apoptotic cells at 2 uM after 48 hrs by Annexin V-FITC/propidium iodide staining based flow cytometry (reference value: 0.022%); type: functional
[11] = system: B16-F10; test: Induction of apoptosis in mouse B16F10 cells assessed as late apoptotic cells at 2 uM after 48 hrs by Annexin V-FITC/propidium iodide staining based flow cytometry (reference value: 0.303%); type: functional
[12] = system: B16-F10; test: Induction of apoptosis in mouse B16F10 cells assessed as necrotic cells at 2 uM after 48 hrs by Annexin V-FITC/propidium iodide staining based flow cytometry (reference value: 1.86%); type: functional
[13] = system: A-375; test: Induction of apoptosis in human A375 cells after 48 hrs by Annexin V-FITC/propidium iodide staining based flow cytometry; type: functional, cell-based
[14] = system: B16-F10; test: Induction of apoptosis in mouse B16F10 cells after 48 hrs by Annexin V-FITC/propidium iodide staining based flow cytometry; type: functional, cell-based
[15] = system: A-375; test: Induction of apoptosis in human A375 cells assessed as upregulation of cleaved PARP expression at 0.5 to 4 uM after 48 hrs by Western blot analysis; type: functional, cell-based
In short: (§1)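 Cells treated with compound at different concentrations (0.5-4 μM) for 48 h. Lysates probed by Western blot for cleaved PARP, active caspase-3, Bax and p53.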

[16] = system: B16-F10; test: Induction of apoptosis in mouse B16F10 cells assessed as upregulation of cleaved PARP expression at 0.5 to 4 uM after 48 hrs by Western blot analysis; type: functional, cell-based; in short: as §1
[17] = system: A-375; test: Antimigratory activity against human A375 cells at 0.25 uM after 24 to 48 hrs by wound healing assay; type: functional, cell-based
In short: (§2)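 Wound-healing scratch assay on cells treated with or without compound (0.25 μM). Images recorded at 0, 24 and 48 h, and migration distance quantified. Mean ± sd, n = 3, two-way ANOVA.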

[18] = system: B16-F10; test: Antimigratory activity against mouse B16F10 cells at 0.25 uM after 24 to 48 hrs by wound healing assay; type: functional, cell-based; in short: as §2
[19] = system: B16-F10; test: Antimigratory activity against mouse B16F10 cells at 0.25 uM after 24 hrs by transwell migration assay; type: functional, cell-based
In short: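 Cells seeded in the upper chamber of a transwell and incubated with compound (0.25 μM) for 24 h. Cells migrated to the lower chamber were imaged and counted against an untreated control. Mean ± sd, n = 3, two-way ANOVA.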

[20] = system: B16-F10; test: Anti-invasive activity against mouse B16F10 cells at 0.25 uM after 24 hrs by matrigel invasion assay; type: functional, cell-based
In short: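 Cells seeded in the upper chamber of a transwell with a Matrigel-precoated filter, incubated with compound (0.25 μM) for 24 h. Invaded cells imaged and counted against an untreated control. Mean ± sd, n = 3, two-way ANOVA.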

[21] = system: A-375; test: Inhibition of tumor sphere formation ability of human A375 cells at 0.25 to 0.5 uM pretreated for 48 hrs followed by cell culture for 7 days; type: functional, cell-based
In short: (§3)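 A375 or B16F10 cells pretreated with or without compound for 48 h, collected and replated on ultra-low attachment surfaces; after 7 days of culture, sphere number and size scored; mean ± sd, n = 3, two-way ANOVA.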

[22] = system: B16-F10; test: Inhibition of tumor sphere formation ability of mouse B16F10 cells at 0.25 to 0.5 uM pretreated for 48 hrs followed by cell culture for 7 days; type: functional, cell-based; in short: as §3
[23] = system: A-375; test: Inhibition of ALDH+ subpopulation of human A375 cells assessed as ALDH+ cells at 0.25 after 48 hrs by flow cytometry (reference value: 25.7%); type: functional; design: scale not given: the % may be the effect or the level left
[24] = system: B16-F10; test: Inhibition of ALDH+ subpopulation of mouse B16F10 cells assessed as ALDH+ cells at 0.5 after 48 hrs by flow cytometry (reference value: 26.7%); type: functional; design: scale not given: the % may be the effect or the level left
[25] = system: A-375; test: Inhibition of CD133+ sub-population of human A375 cells assessed as CD133+ cells at 0.5 after 48 hrs by flow cytometry (reference value: 4.54%); type: functional; design: scale not given: the % may be the effect or the level left
[26] = system: B16-F10; test: Inhibition of CD133+ sub-population of mouse B16F10 cells assessed as CD133+ cells at 0.5 after 48 hrs by flow cytometry (reference value: 7.23%); type: functional; design: scale not given: the % may be the effect or the level left
[27] = system: Mus musculus; test: Toxicity in C57BL/6J mouse implanted with mouse B16F10 cells assessed as change in body weight at 15 mg/kg/day, ip measured daily for 24 days; type: organism-based; conditions: in vivo, 576 h
In short: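 C57BL/6J mice carrying subcutaneous B16F10 cell grafts; vehicle and treated groups (n = 5) followed for body weight, with tumours dissected and weighed on day 24; mean ± sd, two-way ANOVA.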

[28] = system: A-375; test: Induction of apoptosis in human A375 cells assessed as upregulation of p53 expression after 48 hrs by Western blot analysis
[29] = system: B16-F10; test: Induction of apoptosis in mouse B16F10 cells assessed as upregulation of Bax expression after 48 hrs by Western blot analysis
[30] = system: B16-F10; test: Induction of apoptosis in mouse B16F10 cells assessed as upregulation of p53 expression after 48 hrs by Western blot analysis

Which inhibition [1] does the source give for CC[C@H](C)[C@H](NC(=O)OCc1ccccc1)C(=O)N[C@@H](CC(C)C)C(=O)N[C@@H](CC(C)C)C(=O)N[C@@H](C)/C=C/C(=O)N1C(=O)C=C(OC)[C@@H]1C(C)C here?
The inhibition was “Active”.

What about the IC50 [2] of the same compound?
The IC50 was 0.522 µM.

What about the inhibition [3] of the same compound?
The inhibition was “Active”.

And the Activity [4]?
Its Activity is 97.9%.

What about the Activity [5] of the same compound?
The Activity was 4.16%.

And the Activity [6]?
The Activity was 8.11%.

And the Activity [7]?
Its Activity is 85%.

What about the Activity [8] of the same compound?
The Activity was 8.74%.

And the Activity [9]?
Its Activity is 4.05%.

And the Activity [10]?
The Activity was 31.8%.

What about the Activity [11] of the same compound?
The Activity was 32.9%.

And the Activity [12]?
The Activity was 3.92%.

And the Activity [13]?
The Activity was “Dose-dependent effect”.

What about the Activity [14] of the same compound?
Its Activity is “Dose-dependent effect”.

What about the Activity [15] of the same compound?
The Activity was “Active”.

What about the Activity [16] of the same compound?
Its Activity is “Active”.

What about the Activity [17] of the same compound?
Its Activity is “Active”.

And the Activity [18]?
Its Activity is “Active”.

And the Activity [19]?
The Activity was “Active”.

What about the Activity [20] of the same compound?
Its Activity is “Active”.

And the inhibition [21]?
The inhibition was “Active”.

And the inhibition [22]?
The inhibition was “Active”.

What about the Activity [23] of the same compound?
The Activity was 13.3%.

And the Activity [24]?
The Activity was 11.8%.

And the Activity [25]?
The Activity was 0.867%.

What about the Activity [26] of the same compound?
Its Activity is 1.7%.

What about the Activity [27] of the same compound?
The Activity was “Non-Toxic”.

And the p53 upregulation [28]?
Its p53 upregulation is “Dose-dependent effect”.

And the Bax upregulation [29]?
The Bax upregulation was “Dose-dependent effect”.

And the p53 upregulation [30]?
Its p53 upregulation is “Dose-dependent effect”.
